Experimental data of several laboratories.
Target: Serine/threonine-protein kinase DCLK3 (DCLK3, Homo sapiens, UniProt Q9C098)
Sequence (Q9C098 1-648, as in one of the studies): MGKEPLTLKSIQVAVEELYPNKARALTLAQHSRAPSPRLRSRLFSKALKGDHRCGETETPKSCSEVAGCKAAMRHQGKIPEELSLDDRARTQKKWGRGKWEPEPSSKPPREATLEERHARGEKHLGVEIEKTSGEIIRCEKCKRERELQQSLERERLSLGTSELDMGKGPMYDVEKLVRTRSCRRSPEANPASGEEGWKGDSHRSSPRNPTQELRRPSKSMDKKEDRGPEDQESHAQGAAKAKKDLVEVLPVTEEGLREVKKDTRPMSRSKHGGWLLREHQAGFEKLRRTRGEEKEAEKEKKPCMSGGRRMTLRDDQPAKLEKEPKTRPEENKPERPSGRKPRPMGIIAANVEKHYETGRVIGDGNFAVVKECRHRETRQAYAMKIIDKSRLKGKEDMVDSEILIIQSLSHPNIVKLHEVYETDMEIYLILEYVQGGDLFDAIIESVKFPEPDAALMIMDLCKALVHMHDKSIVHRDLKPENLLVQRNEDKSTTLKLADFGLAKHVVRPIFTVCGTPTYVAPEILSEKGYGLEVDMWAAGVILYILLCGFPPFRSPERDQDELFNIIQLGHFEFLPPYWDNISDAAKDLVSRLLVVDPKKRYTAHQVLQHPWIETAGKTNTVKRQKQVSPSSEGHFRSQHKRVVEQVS

For `O=C(N1CCS(=O)(=O)CC1)N1C[C@H](c2ccc(OC(F)(F)F)cc2)C[C@H](c2nc(C3CC3)no2)C1`, the remaining binding was 100% (cell-free assay; competition with immobilised ligand; 1 µM).
`C=CC(=O)N1CCC(C(=O)NCC(=O)N2CCN(c3nc(-c4cnc(N)nc4C(F)F)nc(N4CCOCC4)n3)CC2)CC1` gave a remaining binding of 96% (binding; competition with immobilised ligand; 1 µM).
`COc1ccnn2ncc(-c3ccnc(N(C)C)n3)c12` has a remaining binding of 100% (binding; 1 µM).
With `CNC(=O)c1ccc(Nc2ncc(C(F)(F)F)c(NCc3nccnc3N(C)S(C)(=O)=O)n2)cc1` the remaining binding was 67% (cell-free assay; competition with immobilised ligand; 0.1 µM).
`O=C(NCCCN1CCOCC1)c1ccc(Nc2ncc(Cl)c(-c3ccc(Cl)s3)n2)cc1` has a remaining binding of 1.9% (binding; competition with immobilised ligand; 1 µM).
For `CCCCN(CCCC)C(=O)CN1C[C@@H](c2cc(OC)c3c(c2)OCO3)[C@H](C(=O)O)[C@H]1CC(C)(C)CCC`, the remaining binding was 100% (cell-free assay; competition with immobilised ligand; 1 µM).
For `N[C@H]1CCN(c2nccc(-c3cnn4ncccc34)n2)C1`, the remaining binding was 100% (binding; 1 µM).
The remaining binding of `O=C(c1ccc(Nc2nccc(-c3cc4ccccc4s3)n2)cc1)N1CCC(N2CCCC2)CC1` is reported as 45% (binding; competition with immobilised ligand; 1 µM).
For `COc1cnc(Nc2cccc(S(N)(=O)=O)c2)nc1N1CCN(c2ccccc2)CC1`, the remaining binding was 71% (binding; competition with immobilised ligand; 1 µM).
`CN(C)c1nccc(-c2cnn3ncccc23)n1` gave a remaining binding of 100% (binding; 1 µM).
With `COc1ncc2cc3ccccc3nc2c1C#N` the remaining binding was 100% (cell-free assay; competition with immobilised ligand; 5 µM).
For `Cn1cc(Cl)c2c(Oc3c(F)cc(Nc4cc(Cl)nc(N)n4)cc3F)ccnc21`, the remaining binding was 89% (cell-free assay; competition with immobilised ligand; 0.1 µM).
For `O=C(NCCCN1CCOCC1)c1ccc(Nc2nccc(-c3cc4ccccc4s3)n2)cc1`, the remaining binding was 0.4% (binding; competition with immobilised ligand; 1 µM).
`C[C@H]1CCN(c2nccc(-c3cnn4ncccc34)n2)C1` has a remaining binding of 93% (binding; 1 µM).
With `C[C@@H](c1ccc(-n2cnc3c(N)ncnc32)cc1)N1CCc2nn(C)c(Cc3ccccc3)c2C1=O` the remaining binding was 85% (binding; competition with immobilised ligand; 0.1 µM).
`CN(C)c1ncc(F)c(-c2cnn3ncccc23)n1` gave a remaining binding of 100% (binding; 1 µM).
The remaining binding of `c1cncc(-c2cccc(Nc3nccc(NC4CCCCC4)n3)c2)c1` is reported as 80% (binding; competition with immobilised ligand; 10 µM).
The remaining binding of `N#CC1(c2ccccn2)CCN(Cc2cc(C(=O)N3CCCC3)c(=O)n3ccccc23)CC1` is reported as 100% (cell-free assay; competition with immobilised ligand; 1 µM).
The remaining binding of `Cc1cnn2ncc(-c3ccnc(N(C)C)n3)c2c1` is reported as 93% (binding; 1 µM).
`C[C@H](c1cccc(C#N)c1)n1cc(Cl)cc(C(N)=O)c1=N` has a remaining binding of 99% (cell-free assay; competition with immobilised ligand; 1 µM).
`O=C(NCC1CCOCC1)c1n[nH]cc1NC(=O)c1c(F)cccc1F` gave a remaining binding of 61% (binding; competition with immobilised ligand; 1 µM).
